Experimental data from ChEMBL document CHEMBL3259690, “Synthesis, structure-activity relationships, and biological studies of chromenochalcones as potential antileishmanial agents” (J Med Chem, 2014).

Key:
[1] = Half life in syrian golden hamster liver S9 fraction at 10 uM in presence of NADPH; format: ADME, subcellular, Mesocricetus auratus
In short: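 Hamster liver S9 (2 mg/mL protein), 50 mM Tris, 20 mM MgCl₂, 2 mM NADPH preincubated 10 min, then compound added at 10 μM final (1% organic) at 37 °C in triplicate. Sampled 0−60 min; no-NADPH control sampled at 0, 15, 30 and 60 min. Quenched with ice-cold methanol, extracted by LLE. Data as % parent remaining versus 0 min; testosterone as positive control.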

Syrian golden hamster = assay: Toxicity in Syrian golden hamster at 100 mg/kg, po administered via gavage as single dose; format: organism-based, Mesocricetus auratus; set-up: dose 100 mg/kg, route oral; details: in vivo
[2] = Apparent oral volume of distribution in Syrian golden hamster at 100 mg/kg, po administered via gavage as single dose by HPLC-UV analysis; format: ADME, organism-based, Mesocricetus auratus; set-up: dose 100 mg/kg, route oral; details: in vivo
In short: (§1)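 Male Syrian golden hamsters (100 ± 15 g) given a single oral dose of 100 mg/kg. Plasma stored at −70 °C and assayed by HPLC-UV. Concentration–time profiles analysed non-compartmentally; values mean ± SD.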

Leishmania donovani [3] = assay: Induction of early apoptosis in Leishmania donovani MHOM/IN/80/Dd8 promastigotes at 0.78 uM after 24 hrs by Annexin V-FITC/propidium iodide staining based flow cytometry (reference value: 13.70%); format: functional
Leishmania donovani [4] = assay: Induction of early apoptosis in Leishmania donovani MHOM/IN/80/Dd8 promastigotes at 0.78 uM after 6 hrs by Annexin V-FITC/propidium iodide staining based flow cytometry (reference value: 13.70%); format: functional
[5] = Cytotoxicity against African green monkey Vero cells after 72 hrs by MTT assay; format: cell-based; details: chlorocebus sabaeus
In short: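 Vero cells at 1 × 10⁵/mL exposed to seven concentrations from 400 μM at 37 °C, 5% CO₂, for 72 h. MTT (5 mg/mL) added for 2 h at 37 °C, formazan dissolved in DMSO, absorbance read at 544 nm. CC₅₀ estimated by the Huber and Koella method; at least duplicate measurements.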

[6] = Stability of the compound in simulated gastric fluid at 10 uM by HPLC-UV analysis; format: physicochemical; details: simulated gi fluid
In short: (§2)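 Simulated gastric and intestinal fluids made to USP specifications. Compound at 10 μM incubated in SGF sampled at 0, 15, 30 and 60 min, and in SIF at 0, 30, 60, 90 and 120 min. Mean ± SEM.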

Leishmania donovani [7] = assay: Induction of apoptosis in Leishmania donovani MHOM/IN/80/Dd8 promastigotes assessed as drop in mitochondrial membrane potential at 0.78 uM after 6 hrs by JC-1 dye based flow cytometry (reference value: 5.87%); format: functional
Leishmania donovani [8] = assay: Antileishmanial activity against Leishmania donovani MHOM/IN/80/Dd8 amastigotes infected in syrian golden hamster assessed as decrease in parasite count in spleen at 50 mg/kg/day, po for 5 days measured on day 28 after last dose administration by giemsa staining; format: functional; details: MHOM/IN/80/Dd8, Spleen
In short: (§3)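 Golden hamsters of either sex infected intracardially with 1 × 10⁷ L. donovani Dd8 amastigotes. After 15−20 days, pretreatment spleen biopsy; animals with +1 grade infection (5−10 amastigotes/100 spleen cell nuclei) used, 5−6 per compound. Aqueous suspensions dosed IP or PO for 5−10 consecutive days starting 2 days after biopsy. Splenic biopsies on day 7 and 28 after last dose, Giemsa counts; PI = 100 − [(ANAT×100)/(INAT×TIUC)].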

J774.A1 [9] = assay: Increase in TNF-alpha production in mouse J774A1 cells infected with Leishmania donovani at IC50 concentration after 24 hrs by sandwich ELISA relative to control; format: functional
In short: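 J774A.1 macrophages (1 × 10⁶) infected with Leishmania at 1:10, treated in 6-well plates at the compound's IC₅₀ concentration, 37 °C, CO₂. Supernatants from normal, infected-untreated and infected-treated cells collected after 24 h. IL-12, TNF-α, IL-10 and TGF-β measured by sandwich ELISA at 450 nm, in pg/mL. Two independent experiments in duplicate, mean ± SD; Student's t test against infected control.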

[10] = Apparent oral clearance in Syrian golden hamster at 100 mg/kg, po administered via gavage as single dose by HPLC-UV analysis; format: ADME, organism-based, Mesocricetus auratus; set-up: dose 100 mg/kg, route oral; details: in vivo; in short: as §1
[11] = Selectivity index, ratio of CC50 for African green monkey Vero cells to IC50 for Leishmania donovani MHOM/IN/80/Dd8 intracellular amastigote form expressing luciferase gene infected in mouse J774A1 cells; format: functional, J774.A1
In short: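 Ratio of CC₅₀ in Vero cells (72 h MTT) to IC₅₀ against luciferase-expressing amastigotes in J774A.1 macrophages (72 h luminescence).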

Leishmania donovani [12] = assay: Antileishmanial activity against Leishmania donovani MHOM/IN/80/Dd8 amastigotes infected in syrian golden hamster assessed as decrease in parasite count in spleen at 100 mg/kg/day, po for 5 days measured on day 28 after last dose administration by giemsa staining; format: functional; details: MHOM/IN/80/Dd8, Spleen; in short: as §3
J774.A1 [13] = assay: Induction of nitric oxide production in mouse J774A1 cells infected with Leishmania donovani after 24 hrs by Griess reagent based spectrophotometric analysis relative to control; format: functional
In short: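 Infected J774A.1 macrophages (1 × 10⁶/mL) incubated with compound for 24 h; LPS 10 μg/mL as stimulant. Supernatant mixed 1:1 with Griess reagent at room temperature, absorbance at 540 nm, nitrite reported in μM. Normal, infected-untreated and infected-treated cells compared. Two independent experiments, mean ± SD; Student's t test against infected control.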

Leishmania donovani [14] = assay: Induction of apoptosis in Leishmania donovani MHOM/IN/80/Dd8 promastigotes assessed as drop in mitochondrial membrane potential at 0.78 uM after 72 hrs by JC-1 dye based flow cytometry (reference value: 5.87%); format: functional
[15] = Stability of the compound in simulated intestinal fluid assessed as compound degradation at 10 uM by HPLC-UV analysis; format: physicochemical; details: read-out: Drug degradation; in short: as §2
Leishmania donovani [16] = assay: Antileishmanial activity against intracellular amastigote form of Leishmania donovani MHOM/IN/80/Dd8 expressing luciferase gene infected in mouse J774A1 cells after 72 hrs by luminescence analysis; format: functional, organism-based; details: MHOM/IN/80/Dd8, J774.A1, 72 h
In short: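 J774A.1 macrophages (4 × 10⁴/mL, RPMI-1640 + 10% HIFBS, 37 °C, 5% CO₂), after 24 h infected with stationary-phase luciferase promastigotes (4 × 10⁵/mL). Free parasites washed off after 24 h. Compound added at up to 7 dilutions from 40 μM for 72 h. Luminescence read after Steady Glo in PBS. IC₅₀ from four-parameter Hill fit; at least duplicate measurements.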

[17] = Cmax in Syrian golden hamster at 100 mg/kg, po administered via gavage as single dose by HPLC-UV analysis; format: ADME, organism-based, Mesocricetus auratus; set-up: dose 100 mg/kg, route oral; details: in vivo; in short: as §1
Leishmania donovani [18] = assay: Induction of apoptosis in Leishmania donovani MHOM/IN/80/Dd8 promastigotes assessed as drop in mitochondrial membrane potential at 0.78 uM after 24 hrs by JC-1 dye based flow cytometry (reference value: 5.87%); format: functional
[19] = Terminal half life in Syrian golden hamster at 100 mg/kg, po administered via gavage as single dose by HPLC-UV analysis; format: ADME, organism-based, Mesocricetus auratus; set-up: dose 100 mg/kg, route oral; details: in vivo, read-out: beta t1/2 (converted); in short: as §1

- half-life at 10 µM [1]: 0.63 h
- Vd/F [2]: 392 L/kg
- Stability [6]: Stable
- CL/F [10]: 464 mL/min/kg
- degraded at 10 µM [15]: 30%
- IC50 (Leishmania donovani [16]): 5.4 µM
- Cmax [17]: 820 ng/mL
- half-life [19]: 7.4 h
SMILES: CC(C)=CCCC1(C)C=Cc2c(ccc(C(=O)/C=C/c3cccnc3)c2O)O1 (stereo not given)
- Activity (Syrian golden hamster): Non-toxic
- Activity (Leishmania donovani [3]): 30.79%
- Activity (Leishmania donovani [4]): 27.04%
- CC50 at 72 h [5]: 40.7 µM
- Activity (Leishmania donovani [7]): 10.47%
- inhibition in vivo at 50 mg/kg/day (Leishmania donovani [8]): 55.4%
- fold change (FC) (J774.A1 [9]): 11.6
- Ratio CC50/IC50 [11]: 7.5
- inhibition in vivo at 100 mg/kg/day (Leishmania donovani [12]): 84.5%
- fold change (FC) (J774.A1 [13]): 6.3
- Activity (Leishmania donovani [14]): 69.59%
- Activity (Leishmania donovani [18]): 31.88%
